Only some compounds are listed: those with a hit (about 4.2% of all), similar ones and a draw of the others.
CTSL1 counter – counter-screen for PFM18AAP inhibitors: inhibitors of F. hepatica cathepsin L1; recombinant F. hepatica cathepsin L1, Z-Leu-Arg-MCA fluorescence; inhibition, % at 5.96 µM; 0.49% of 300,000 active;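 active = inhibition above the mean of all tested compounds plus 3 SD, set per screening campaign, cut at about 17% in these data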
HDAC3 inhib – inhibitors of human histone deacetylase 3; O15379; recombinant HDAC3, fluorogenic peptide/trypsin coupled, fluorescence; inhibition, % at 8.3 µM; 0.15% of 320,000 active; in the data active = inhibition above about 26%, passing the limit was not always enough
AHR act – activators of human aryl hydrocarbon receptor; P35869; AHR-responsive luciferase reporter cells, luminescence; activation, % at 5 µM; 2.5% of 320,000 active; in the data active = activation above about 47%
Target sequence (P35869 whole entry, looked up): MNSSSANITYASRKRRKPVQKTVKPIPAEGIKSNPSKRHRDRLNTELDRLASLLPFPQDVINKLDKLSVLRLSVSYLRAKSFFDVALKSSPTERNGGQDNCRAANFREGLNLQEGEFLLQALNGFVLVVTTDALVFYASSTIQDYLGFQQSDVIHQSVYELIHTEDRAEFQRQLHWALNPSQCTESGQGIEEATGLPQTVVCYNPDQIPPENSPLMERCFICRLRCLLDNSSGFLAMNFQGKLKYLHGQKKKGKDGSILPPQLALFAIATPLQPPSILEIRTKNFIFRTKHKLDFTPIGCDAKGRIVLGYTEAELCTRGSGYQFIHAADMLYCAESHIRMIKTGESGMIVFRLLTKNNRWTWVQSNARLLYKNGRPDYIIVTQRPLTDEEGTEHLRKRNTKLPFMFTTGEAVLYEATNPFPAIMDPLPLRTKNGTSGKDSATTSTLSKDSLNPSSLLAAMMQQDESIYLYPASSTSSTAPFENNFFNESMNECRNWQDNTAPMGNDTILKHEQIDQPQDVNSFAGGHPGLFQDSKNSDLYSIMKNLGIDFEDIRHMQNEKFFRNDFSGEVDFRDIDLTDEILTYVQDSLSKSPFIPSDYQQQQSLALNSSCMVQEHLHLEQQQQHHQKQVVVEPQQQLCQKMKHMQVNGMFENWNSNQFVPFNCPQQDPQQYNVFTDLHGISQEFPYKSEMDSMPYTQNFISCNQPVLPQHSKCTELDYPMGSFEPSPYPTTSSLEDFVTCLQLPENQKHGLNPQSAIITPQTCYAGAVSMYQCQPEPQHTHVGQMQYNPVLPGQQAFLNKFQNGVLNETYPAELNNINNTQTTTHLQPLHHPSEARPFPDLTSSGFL
GAA850 FXN act – frataxin GAA850 promoter activation. HEK293 lucGAA850 FXN promoter luciferase reporter, 24 h; percent of 10 µM SAHA response. 0.56% of 360,000 active. activation, % at 6 µM;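 active = activation above the average of all compounds screened plus 3 SD, cutoff fixed separately per campaign, cut at about 7.5% in these data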
SENP1 inh – SENP1 (human) catalytic domain inhibition. Q9P0U3. recombinant SENP1 catalytic domain, CyPet-SUMO1-YPet FRET cleavage. inhibition, % at 10 µM. 0.21% of 360,000 active. AID 624204;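 active = inhibition at least 30% at 10 µM, raw YFP signal under a set limit, fluorescence ratio 0.5 to 1.5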
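Compound: 10 µM single point, 0.5% DMSO; Test system: hSENP1 catalytic domain, recombinant; Timing: 50 min reaction at room temperature; Technique: FRET, CFP and YFP emission; Control set: no-enzyme wells low, DMSO-plus-enzyme wells high control.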
PfM18AAP inh – blocks P. falciparum M18 aspartyl aminopeptidase; inhibition, % at 7.35 µM; recombinant PfM18AAP, H-Glu-NHMec fluorogenic cleavage; 1.2% of 290,000 active;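 active = inhibition above the campaign mean inhibition over all tested compounds plus 3 SD, cut at about 28% in these data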
A number is an active result; i = inactive; ? = inconclusive; nt = no result given.

SMILES | CTSL1 counter | HDAC3 inhib | AHR act | GAA850 FXN act | SENP1 inh | PfM18AAP inh
COc1cc(SSc2cc(OC)cc([N+](=O)[O-])c2N)c(N)c([N+](=O)[O-])c1 | i | nt | i | i | i | 30.8
Cc1cc(N2CCN(c3ccccc3F)CC2)nc2cc(O)ccc12 | i | i | i | i | i | i
CCCC1Cc2c(sc3nc(SC)nc(N)c23)CO1 (stereo unspecified) | i | i | i | i | i | i
CC(C)CC(NC(=O)C1CCC(=O)N1)C(=O)NC(CC(C)C)C(=O)N1CCCC1C(N)=O (stereo unspecified) | 17 | i | i | i | i | i
Cc1ccc2nc(-c3ccccc3)cn2c1 | i | i | i | i | i | i
Cc1n[nH]c(=S)n(/N=C/c2cccc([N+](=O)[O-])c2)c1=O | i | i | i | i | i | i
CCOc1cc(N2CCOCC2)c(OCC)cc1NC(=O)CSc1nc(N)cc(=O)[nH]1 | nt | i | i | i | i | nt
Cc1ccc(N(C(=O)CCl)C(C(=O)NC2CCCCC2)c2cccnc2)cc1C (stereo unspecified) | 17.6 | i | i | nt | nt | i
S=c1[nH]ncn1/N=C/c1ccc(N2CCOCC2)cc1 | i | ? | i | i | i | 31
O=c1c(-c2ccc(Br)cc2)[n+]([O-])c2ccccc2n1OCc1ccccc1 | i | i | i | i | i | i
CCOC(=O)/C(=C/c1cn(C)c2ccccc12)NC(=O)c1ccccc1 | i | i | 49 | i | i | i
COC(=O)[C@@H]1CCCN1C(=O)[C@@H](NC(=O)OC(C)(C)C)C(C)C | i | i | i | i | i | nt
NNc1nc2c(F)cccc2s1 | i | i | 67 | i | i | 30
N#Cc1c(SCC(=O)Nc2nccs2)sc2c(O)cc(=O)[nH]c12 | i | i | i | i | i | 29
CCOC(=O)CSc1nc2sc3c(c2c(=O)[nH]1)CC(C)(CC)OC3 (stereo unspecified) | i | i | i | i | i | i
COc1cc(C2C(C#N)=C(C)NC3=C2C(=O)c2ccccc23)cc(OC)c1OC (stereo unspecified) | i | i | 113 | i | i | i
CCCNC(=O)C(Cc1cccc(C#N)c1)NC(=O)c1cccc([N+](=O)[O-])c1 (stereo unspecified) | nt | i | i | i | i | nt
CCn1nc(NC(=O)c2cccs2)c2cc3ccccc3nc21 | i | i | 48.0 | i | i | i
CCOc1cc(N2CCOCC2)c(OCC)cc1NC(=O)COC(=O)C1CCCN1S(=O)(=O)c1ccccc1F (stereo unspecified) | nt | i | i | i | i | nt
Cc1nc2ccc(S(=O)(=O)Nc3cccc(-c4nc5cccnc5s4)c3C)cc2s1 | i | nt | i | i | i | i
COCC(=O)Nc1sc2c(c1C(=O)OC)CCC(C)C2 (stereo unspecified) | i | i | i | i | i | i
COc1cccc(S(=O)(=O)N(C)C[C@@H]2OCc3cn(nn3)CCCC(=O)N([C@H](C)CO)C[C@H]2C)c1 | nt | nt | nt | i | i | nt
Cc1ccccc1-c1nnc(-c2ccc(Cl)cc2)o1 | i | i | 54 | i | i | i
Cc1cc(-c2ccccc2)nc2cc(C(=O)NCCCn3ccnc3)nn12 | i | i | 65.8 | i | i | i
CC(C(=O)Nc1ccc(C(=O)O)c(O)c1)N1C(=O)/C(=C\c2ccco2)SC1=S (stereo unspecified) | i | ? | i | i | i | 28.1
SMILES | CTSL1 counter | HDAC3 inhib | AHR act | GAA850 FXN act | SENP1 inh | PfM18AAP inh
COc1cc(CNC(=O)Nc2nc(C(N)Cc3ccc(Cl)cc3)cs2)cc(OC)c1OC (stereo unspecified) | nt | nt | nt | i | i | nt
Fc1ccc(-c2csc(NC3=NCCC3)n2)cc1 | i | i | 55 | i | i | i
O=C(NCc1ccccc1)c1cc(C2COCCN2C(=O)OCCF)on1 (stereo unspecified) | nt | nt | nt | i | i | nt
Cc1cc(C)c(S(=O)(=O)/N=C2\C=C(NS(=O)(=O)c3ccccc3)C(=O)c3ccccc32)c(C)c1 | i | i | i | i | i | i
COc1ccc([C@H]2C[C@@H](O)[C@H](n3cc(C4CC4)nn3)CN2C(=O)C2CCCCC2)cc1 | nt | nt | nt | i | i | nt
c1cncc(-c2nc(NCc3cccs3)c3ccccc3n2)c1 | i | i | i | i | i | i
Cc1sc2nc(CSCC(=O)Nc3ccc(C(F)(F)F)cc3)[nH]c(=O)c2c1C | nt | i | 59 | i | i | nt
CCOC(=O)[C@]12CCCC=C1N(CCC1=CCCCC1)C(=O)[C@H](CC(=O)N1CCN(C(=O)C3CC3)CC1)C2 | nt | nt | nt | nt | i | nt
CCCOc1ccc(C(=O)NNC(=O)CCNC(=O)c2ccco2)cc1OC | i | i | i | i | i | nt
Cc1ccc(F)c(S(=O)(=O)NC(=O)C2(C)CCN2C(=O)CCC2CCCC2)c1 (stereo unspecified) | nt | nt | nt | i | i | nt
N#CCC(=O)N/N=C/c1ccc(OCc2ccccc2)cc1 | i | i | i | i | i | 30
CCc1nc2ccc(Cc3ccc4nc(CC)[nH]c4c3)cc2[nH]1 | i | i | i | i | i | i
Nc1ccc2cn[nH]c2c1 | i | i | 48.6 | i | i | i
CC1CC1C(=O)OCc1cc(=O)n2cc(Br)ccc2n1 (stereo unspecified) | i | i | i | i | i | i
Cc1cc(Nc2ccc(C)c(Br)c2)n2nc(C)nc2n1 | i | i | 61 | i | i | i
CCn1c2ccccc2nc2cc3c(cc21)c(Cl)c(=O)c1ccccc13 | nt | nt | nt | i | i | nt
COc1ccccc1C(=O)NC1CCN(C(=O)Nc2ccc(C)cc2)CC1 | i | i | i | i | i | i
N#CCOc1ccccc1/C=C/c1nc2ccccc2c(=O)[nH]1 | i | i | 62 | i | i | i
COc1ccc(-c2csc(N(CC(C)C)C(=O)c3ccco3)n2)cc1 | i | i | i | i | i | i
COc1cc2c(cc1NC(=O)C(C)Sc1cccc[n+]1[O-])oc1ccccc12 (stereo unspecified) | i | i | 99 | i | i | i
CC(C)c1ccc(CNc2ccc3c(c2)ncn3C)cc1 | i | i | 63 | i | i | i
O=C(CCl)c1cc2c3c(c1)CC(=O)N3CCC2 | i | i | i | 8.6 | i | i
CCc1nc2ccc(C(=O)NCCNC(C)=O)cn2c1N(C)CCCc1ccccc1 | nt | nt | nt | i | i | nt
CCN(CC)C(=O)c1ccc2c(c1[N+](=O)[O-])C(=O)c1ccccc1C2=O | i | i | 77.7 | nt | nt | i
N#C/C(=C\c1ccco1)C(=O)Nn1cnnc1 | i | i | i | i | i | 32
Cc1ccc(Cc2c(-c3ccc(C)cc3)nc3c(Cl)cc(C(F)(F)F)cn23)cc1 | nt | nt | nt | nt | i | nt
Cc1ccc(/C=N/NC(=O)c2cc3c(ccc4ccccc43)o2)o1 | nt | nt | nt | i | i | i
COc1ccc(C(=O)Nc2ccccc2)cc1NC(=O)c1cccs1 | nt | i | nt | i | i | i
Cc1cc(N2CCCCCC2)nc2ccccc12 | 20.1 | i | i | i | i | i

Source: PubChem BioAssay
